Test results as given in ChEMBL document CHEMBL1150302, “Aminoacyl-tRNA synthetase inhibitors as potent and synergistic immunosuppressants” (J Med Chem, 2008).
Activity calls are given as the source filed them. The calls are words filed in the database; no cut-off is given here.

How the values were obtained:
PBMC [1] = assay: Immunosuppressive activity against human PBMC assessed as inhibition of allogenic mixed lymphocyte reaction; format: functional, cell-based
Outline: (§1)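 Responder cells taken from the Ficoll-plasma interface, washed three times (0.12 × 10⁶), cocultured for 6 days with mitomycin C-treated RPMI 1788 stimulator cells (0.045 × 10⁶) and compound in RPMI 1640 with 10% fetal calf serum. Pulsed after five days with 1 µCi methyl-³H thymidine, harvested 18 h later and counted. cpm converted to % inhibition versus compound-free MLR.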

PBMC [2] = assay: Immunosuppressive activity against human PBMC assessed as inhibition of allogenic mixed lymphocyte reaction at 0.1 uM; format: functional; outline: as §1
PBMC [3] = assay: Immunosuppressive activity against human PBMC assessed as inhibition of allogenic mixed lymphocyte reaction at 0.5 uM; format: functional; outline: as §1
PBMC [4] = assay: Immunosuppressive activity against human PBMC assessed as inhibition of allogenic mixed lymphocyte reaction at 0.0008 uM; format: functional; outline: as §1
PBMC [5] = assay: Immunosuppressive activity against human PBMC assessed as inhibition of allogenic mixed lymphocyte reaction at 0.0004 uM; format: functional; outline: as §1
PBMC [6] = assay: Immunosuppressive activity against human PBMC assessed as inhibition of allogenic mixed lymphocyte reaction upto 10 uM; format: functional, cell-based; outline: as §1
PBMC [7] = assay: Immunosuppressive activity against human PBMC assessed as inhibition of allogenic mixed lymphocyte reaction at 1.0 uM; format: functional; outline: as §1
PBMC [8] = assay: Immunosuppressive activity against human PBMC assessed as inhibition of allogenic mixed lymphocyte reaction at 0.06 uM; format: functional; outline: as §1
PBMC [9] = assay: Immunosuppressive activity against human PBMC assessed as inhibition of allogenic mixed lymphocyte reaction at 0.01 uM; format: functional; outline: as §1
PBMC [10] = assay: Immunosuppressive activity against human PBMC assessed as inhibition of allogenic mixed lymphocyte reaction at 0.08 uM; format: functional; outline: as §1

Row | Compound | IC50 (PBMC [1]) [nM] | also measured
1 | Nc1ncnc2c1ncn2[C@@H]1O[C@H](COS(=O)(=O)NC(=O)[C@@H](N)Cc2c[nH]c3ccccc23)[C@@H](O)[C@H]1O | 500 | inhibition at 0.1 µM (PBMC [2]): 2.3%; inhibition at 0.5 µM (PBMC [3]): 27.6%
2 | C[C@H](N)C(=O)NS(=O)(=O)OC[C@H]1O[C@@H](n2cnc3c(N)ncnc32)[C@H](O)[C@@H]1O [ALASA] | 1700 | inhibition at 0.1 µM (PBMC [2]): 6.5%; inhibition at 0.5 µM (PBMC [3]): 4.9%
3 | Nc1ncnc2c1ncn2[C@@H]1CO[C@H](COS(=O)(=O)NC(=O)[C@@H]2CCCN2)[C@@H](O)[C@H]1O | 750 | 
4 | Nc1ncnc2c1ncn2[C@@H]1O[C@H](COS(=O)(=O)NC(=O)[C@@H]2CSCN2)[C@@H](O)[C@H]1O | 550 | 
5 | Nc1ncnc2c1ncn2[C@@H]1O[C@H](COS(=O)(=O)NC(=O)[C@@H](N)Cc2c[nH]cn2)[C@@H](O)[C@H]1F | 450 | 
6 | CC[C@H](N)C(=O)NS(=O)(=O)OC[C@H]1O[C@@H](n2cnc3c(N)ncnc32)[C@H](O)[C@@H]1O | 5500 | 
7 | N=C(N)NCCC[C@H](N)C(=O)NS(=O)(=O)OC[C@H]1O[C@@H](n2cnc3c(N)ncnc32)[C@H](O)[C@@H]1O | 1000 | 
8 | CO[C@H]1C[C@@H]2CC[C@@H](C)[C@@](O)(O2)C(=O)C(=O)N2CCCC[C@H]2C(=O)O[C@H]([C@H](C)C[C@@H]2CC[C@@H](O)[C@H](OC)C2)CC(=O)[C@H](C)/C=C(\C)[C@@H](O)[C@@H](OC)C(=O)[C@H](C)C[C@H](C)/C=C/C=C/C=C/1C [SIROLIMUS] |  | inhibition at 0.0008 µM (PBMC [4]): 32.5%; inhibition at 0.0004 µM (PBMC [5]): 13.1%
9 | CSCC[C@H](N)C(=O)NS(=O)(=O)OC[C@H]1O[C@@H](n2cnc3c(N)ncnc32)[C@H](F)[C@@H]1O | 400 | 
10 | CSCC[C@H](N)C(=O)NS(=O)(=O)OC[C@H]1OC[C@@H](n2cnc3c(N)ncnc32)[C@H](O)[C@@H]1O | 5200 | 
11 | CC(C)[C@H](N)C(=O)NS(=O)(=O)OC[C@H]1O[C@@H](n2cnc3c(N)ncnc32)[C@H](O)[C@@H]1O | 5600 | 
12 | NCC(=O)NS(=O)(=O)OC[C@H]1O[C@@H](n2cnc3c(N)ncnc32)[C@H](O)[C@@H]1O | 800 | 
13 | C[C@@H](O)[C@H](N)C(=O)NS(=O)(=O)OC[C@H]1O[C@@H](n2cnc3c(N)ncnc32)[C@H](O)[C@@H]1O | 5200 | 
14 | CCC[C@H](N)C(=O)NS(=O)(=O)OC[C@H]1O[C@@H](n2cnc3c(N)ncnc32)[C@H](O)[C@@H]1O | 4700 | 
15 | Nc1ncnc2c1ncn2[C@@H]1O[C@H](COS(=O)(=O)NC(=O)[C@@H](N)CS)[C@@H](O)[C@H]1O | 400 | 
16 | C/C(=C\C(=O)OCCCCCCCCC(=O)O)C[C@@H]1OC[C@H](C[C@@H]2O[C@H]2[C@@H](C)[C@H](C)O)[C@@H](O)[C@H]1O |  | Activity (PBMC [6]): inactive
17 | CC(C)C[C@H](N)C(=O)NS(=O)(=O)OC[C@H]1O[C@@H](n2cnc3c(N)ncnc32)[C@H](F)[C@@H]1O | 450 | 
18 | C[C@H](N)C(=O)NS(=O)(=O)OC[C@H]1OC[C@@H](n2cnc3c(N)ncnc32)C[C@@H]1O | 5500 | 
19 | CC(C)C[C@H](N)C(=O)NS(=O)(=O)OC[C@H]1OC[C@@H](n2cnc3c(N)ncnc32)C[C@@H]1O | 6800 | 
20 | CSCC[C@H](N)C(=O)NS(=O)(=O)OC[C@H]1OC[C@@H](n2cnc3c(N)ncnc32)C[C@@H]1O | 5500 | 
21 | Nc1ncnc2c1ncn2[C@@H]1CO[C@H](COS(=O)(=O)NC(=O)[C@@H](N)Cc2c[nH]cn2)[C@@H](O)C1 | 6700 | 
22 | Nc1ncnc2c1ncn2[C@@H]1O[C@H](COS(=O)(=O)NC(=O)[C@@H](N)Cc2ccccc2)[C@@H](O)[C@H]1O [PHESA] | 1000 | inhibition at 0.1 µM (PBMC [2]): 10.7%; inhibition at 0.5 µM (PBMC [3]): 53.4%
23 | Nc1ncnc2c1ncn2[C@@H]1O[C@H](COS(=O)(=O)NC(=O)[C@@H](N)CCC(=O)O)[C@@H](O)[C@H]1O | 4900 | 
24 | Nc1ncnc2c1ncn2[C@@H]1O[C@H](COS(=O)(=O)NC(=O)[C@H](Cc2ccccc2)NCc2ccccc2)[C@@H](O)[C@H]1O | 200 | inhibition at 0.1 µM (PBMC [2]): 31.1%

Row | Compound | IC50 (PBMC [1]) [nM] | also measured
25 | C=C(C)CC(N)C(=O)NS(=O)(=O)OC[C@H]1O[C@@H](n2cnc3c(N)ncnc32)[C@H](O)[C@@H]1O (mixture of isomers) | 550 | 
26 | CSCC[C@H](N)C(=O)NS(=O)(=O)OC[C@H]1O[C@@H](n2cnc3c(N)ncnc32)[C@H](O)[C@@H]1O | 500 | inhibition at 0.5 µM (PBMC [3]): 28.4%
27 | Nc1ncnc2c1ncn2[C@@H]1O[C@H](COS(=O)(=O)NC(=O)[C@@H]2CCCN2)[C@@H](O)[C@H]1O | 700 | inhibition at 0.1 µM (PBMC [2]): -2.7%; inhibition at 0.5 µM (PBMC [3]): 18.6%
28 | CC[C@H](C)[C@H](N)C(=O)NS(=O)(=O)OC[C@H]1O[C@@H](n2cnc3c(N)ncnc32)[C@H](O)[C@@H]1O | 5600 | 
29 | Nc1ncnc2c1ncn2[C@@H]1O[C@H](COS(=O)(=O)NC(=O)[C@@H](N)CO)[C@@H](O)[C@H]1O | 4800 | 
30 | Nc1ncnc2c1ncn2[C@@H]1O[C@H](COS(=O)(=O)NC(=O)[C@@H](N)Cc2cnc[nH]2)[C@@H](O)[C@H]1O | 1000 | inhibition at 0.1 µM (PBMC [2]): 12.4%
31 | NCCCC[C@H](N)C(=O)NS(=O)(=O)OC[C@H]1O[C@@H](n2cnc3c(N)ncnc32)[C@H](O)[C@@H]1O | 1000 | inhibition at 1 µM (PBMC [7]): 67%
32 | N=C(N)NCCC[C@H](N)C(=O)NS(=O)(=O)OC[C@H]1OC[C@@H](n2cnc3c(N)ncnc32)[C@H](O)[C@@H]1O | 600 | 
33 | Nc1ncnc2c1ncn2[C@@H]1CO[C@H](COS(=O)(=O)NC(=O)[C@H](Cc2ccccc2)NCc2ccccc2)[C@@H](O)[C@H]1O | 80 | 
34 | NC(=O)CC[C@H](N)C(=O)NS(=O)(=O)OC[C@H]1O[C@@H](n2cnc3c(N)ncnc32)[C@H](O)[C@@H]1O | 800 | 
35 | N=C(N)NCCC[C@H](N)C(=O)NS(=O)(=O)OC[C@H]1OC[C@@H](n2cnc3c(N)ncnc32)C[C@@H]1O | 600 | 
36 | Nc1ncnc2c1ncn2[C@@H]1O[C@H](COS(=O)(=O)NC(=O)[C@@H](N)Cc2ccc(O)cc2)[C@@H](O)[C@H]1O | 5600 | 
37 | Nc1ncnc2c1ncn2[C@@H]1CO[C@H](COS(=O)(=O)NC(=O)[C@@H](N)Cc2c[nH]cn2)[C@@H](O)[C@H]1O | 1200 | 
38 | C/C=C/C[C@@H](C)[C@@H](O)[C@H]1C(=O)N[C@@H](CC)C(=O)N(C)CC(=O)N(C)[C@@H](CC(C)C)C(=O)N[C@@H](C(C)C)C(=O)N(C)[C@@H](CC(C)C)C(=O)N[C@@H](C)C(=O)N[C@H](C)C(=O)N(C)[C@@H](CC(C)C)C(=O)N(C)[C@@H](CC(C)C)C(=O)N(C)[C@@H](C(C)C)C(=O)N1C [CYCLOSPORINE] |  | inhibition at 0.06 µM (PBMC [8]): 65.7%; inhibition at 0.01 µM (PBMC [9]): 32%; inhibition at 0.08 µM (PBMC [10]): 75.2%
39 | C[C@H](N)C(=O)NS(=O)(=O)OC[C@H]1OC[C@@H](n2cnc3c(N)ncnc32)[C@H](O)[C@@H]1O | 300 | inhibition at 0.5 µM (PBMC [3]): 68%
40 | C[C@H](N)C(=O)NS(=O)(=O)OC[C@H]1O[C@@H](n2cnc3c(N)ncnc32)[C@H](F)[C@@H]1O | 400 | 
41 | Nc1ncnc2c1ncn2[C@@H]1O[C@H](COS(=O)(=O)NC(=O)[C@@H](N)CC(=O)O)[C@@H](O)[C@H]1O | 2400 | 
42 | Nc1ncnc2c1ncn2[C@@H]1O[C@H](COS(=O)(=O)NC(=O)[C@@H]2CCCN2)[C@@H](O)[C@H]1F | 300 | 
43 | NC(=O)C[C@H](N)C(=O)NS(=O)(=O)OC[C@H]1O[C@@H](n2cnc3c(N)ncnc32)[C@H](O)[C@@H]1O | 300 | 
44 | CC(C)C[C@H](N)C(=O)NS(=O)(=O)OC[C@H]1OC[C@@H](n2cnc3c(N)ncnc32)[C@H](O)[C@@H]1O | 1000 | 
45 | CC(C)C[C@H](N)C(=O)NS(=O)(=O)OC[C@H]1O[C@@H](n2cnc3c(N)ncnc32)[C@H](O)[C@@H]1O [LEUSA] | 1100 | inhibition at 0.1 µM (PBMC [2]): 16%; inhibition at 0.5 µM (PBMC [3]): 16.3%
46 | Nc1ncnc2c1ncn2[C@@H]1O[C@H](COS(=O)(=O)NC(=O)[C@@H]2CCN2)[C@@H](O)[C@H]1O | 600 | 
47 | Nc1ncnc2c1ncn2[C@@H]1CO[C@H](COS(=O)(=O)NC(=O)[C@@H]2CCCN2)[C@@H](O)C1 | 2800 | 
